From ChEMBL document CHEMBL4433205, “Dual Pharmacophores Explored via Structure-Activity Relationship (SAR) Matrix: Insights into Potent, Bifunctional Opioid Ligand Design” (J Med Chem, 2019) come the findings set out here.

The target of data set [1] is Mu-type opioid receptor (Rattus norvegicus) (UniProt P33535). The data set can be described thus: Agonist activity at rat mu opioid receptor expressed in rat C6 glioma cell membranes assessed as stimulation of [35S]GTPgammaS binding measured after 1 hr relative to DAMGO. It is filed as functional. A general note: GTPγS resists hydrolysis and so accumulates on activated G proteins.
Mu-type opioid receptor (Rattus norvegicus), sequence (P33535 whole entry): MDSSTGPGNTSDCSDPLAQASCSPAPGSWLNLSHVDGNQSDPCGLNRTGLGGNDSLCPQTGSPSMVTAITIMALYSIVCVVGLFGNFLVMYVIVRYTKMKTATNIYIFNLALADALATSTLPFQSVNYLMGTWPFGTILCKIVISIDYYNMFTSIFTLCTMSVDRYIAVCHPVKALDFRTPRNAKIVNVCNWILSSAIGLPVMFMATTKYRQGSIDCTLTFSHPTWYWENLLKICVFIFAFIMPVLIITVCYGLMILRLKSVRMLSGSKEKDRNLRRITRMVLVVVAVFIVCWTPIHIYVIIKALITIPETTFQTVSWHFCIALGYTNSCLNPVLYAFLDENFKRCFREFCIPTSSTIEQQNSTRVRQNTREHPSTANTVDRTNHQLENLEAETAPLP

For data set [2], the target named is Delta-type opioid receptor (Rattus norvegicus) (UniProt P33533). The data set can be described thus: Agonist activity at rat delta opioid receptor expressed in C6 cell membranes assessed as stimulation of [35S]GTPgammaS binding at 1 uM incubated for 1 hr relative to SNC80. Type of data set: functional. Put shortly: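 Rat DOR in C6 glioma membranes, [35S]-GTPγS binding (0.1 nM, 30 μM GDP, 1 h, 25°C). SNC80 concentration–response run alone and with 1 μM test compound present; stimulation expressed relative to SNC80. Ke = compound concentration/(EC50 shift − 1). Mean of ≥3 assays in duplicate.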
Delta-type opioid receptor (Rattus norvegicus), sequence (P33533 whole entry): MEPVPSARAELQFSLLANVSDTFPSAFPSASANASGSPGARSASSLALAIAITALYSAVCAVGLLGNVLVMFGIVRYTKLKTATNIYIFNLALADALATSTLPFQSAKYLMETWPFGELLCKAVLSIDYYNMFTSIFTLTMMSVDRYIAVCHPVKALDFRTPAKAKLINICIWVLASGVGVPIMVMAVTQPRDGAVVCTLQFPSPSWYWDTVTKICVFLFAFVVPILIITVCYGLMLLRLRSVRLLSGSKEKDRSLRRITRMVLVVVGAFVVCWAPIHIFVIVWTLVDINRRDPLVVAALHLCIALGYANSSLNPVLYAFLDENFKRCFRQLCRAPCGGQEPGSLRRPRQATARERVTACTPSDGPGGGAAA

Data set [3] concerns the target T1, Delta-type opioid receptor (Rattus norvegicus, UniProt P33533). The data set can be described thus: Displacement of [3H]diprenorphine from rat delta opioid receptor expressed in rat C6 cell membranes measured after 1 hr by liquid scintillation counting method. (In general: Loss of bound radioactivity is the signal in a displacement assay; it reports binding, not function.)

The target in data set [4] is T2, Kappa-type opioid receptor (Homo sapiens, UniProt P41145). In words: Agonist activity at human kappa opioid receptor expressed in CHO cell membranes assessed as stimulation of [35S]GTPgammaS binding to G protein incubated for 1 hr relative to U69,593. It is filed as functional.
T2 sequence (P41145 whole entry): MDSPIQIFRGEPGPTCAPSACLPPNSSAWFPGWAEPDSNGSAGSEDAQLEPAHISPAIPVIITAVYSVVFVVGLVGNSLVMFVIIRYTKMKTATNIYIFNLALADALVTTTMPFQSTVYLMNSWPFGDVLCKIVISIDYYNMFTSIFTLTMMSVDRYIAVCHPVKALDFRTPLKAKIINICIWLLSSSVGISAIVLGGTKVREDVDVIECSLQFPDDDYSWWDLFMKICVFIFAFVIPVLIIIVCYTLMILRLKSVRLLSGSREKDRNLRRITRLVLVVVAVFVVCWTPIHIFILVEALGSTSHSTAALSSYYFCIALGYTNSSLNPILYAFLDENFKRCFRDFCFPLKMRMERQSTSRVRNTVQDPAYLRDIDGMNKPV
The target of data set [5] is Delta-type opioid receptor (Rattus norvegicus) (UniProt P33533). In words: Antagonist activity at rat delta opioid receptor expressed in rat C6 cell membranes assessed as inhibition of SNC80-induced [35S] GTPgammaS binding measured after 1 hr. It is filed as functional. A digest of the protocol: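 Membranes from rat C6 glioma cells stably expressing rat DOR; [35S]-GTPγS (0.1 nM) binding stimulated by SNC80 concentration–response, alone or with test compound at 1 μM, 1 h at 25°C in 50 mM Tris-HCl, 100 mM NaCl, 5 mM MgCl2, pH 7.4, with 30 μM GDP; filtration and scintillation counting.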

The target in data set [6] is T3, Mu-type opioid receptor (Rattus norvegicus, UniProt P33535). In words: Agonist activity at rat mu opioid receptor expressed in rat C6 cell membranes assessed as stimulation of [35S]GTPgammaS binding measured after 1 hr. It is filed as functional. A digest of the protocol: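 Membranes (10–20 μg protein/tube) from stably transfected cells incubated 1 h at 25°C in 50 mM Tris-HCl, 100 mM NaCl, 5 mM MgCl2, pH 7.4, with 0.1 nM [35S]-GTPγS, 30 μM GDP and varying test concentrations; filtration, scintillation counting.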
T3 sequence (P33535 whole entry): as the sequence (P33535 whole entry) above

The target of data set [7] is T1, Delta-type opioid receptor. The data set can be described thus: Agonist activity at rat delta opioid receptor expressed in rat C6 cell membranes assessed as stimulation of [35S]GTPgammaS binding measured after 1 hr. Type of data set: functional. The following applies: c6.
Data set [8] deals with T2, Kappa-type opioid receptor. In words: Displacement of [3H]diprenorphine from human kappa opioid receptor expressed in CHO cell membranes measured after 1 hr by liquid scintillation counting method. Put shortly: (§1)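 Competition with 0.2 nM [3H]-diprenorphine on membranes (20 μg protein/tube) from stably transfected cells in 50 mM Tris-HCl pH 7.4, 1 h at room temperature with shaking; GF/C filtration, three washes, scintillation counting. Nonspecific binding defined with 10 μM naloxone.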

Data set [9] has as its target Delta-type opioid receptor (Rattus norvegicus) (UniProt P33533). The data set can be described thus: Agonist activity at rat delta opioid receptor expressed in rat C6 cell membranes assessed as stimulation of [35S]GTPgammaS binding incubated for 1 hr relative to DPDPE. Type of data set: functional.
Data set [10] relates to Mus musculus. In words: Antinociceptive activity in C57BL/6 mouse assessed as increase in latency to tail withdrawal by measuring time of action at 10 mg/kg, ip administered as bolus dose by warm water tail withdrawal assay. It is filed as functional. A digest of the protocol: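 Male C57BL/6 mice; saline ip, baseline 30 min later, then single 10 mg/kg ip bolus in 5% DMSO/saline. Tail withdrawal in 50°C water (20 s cutoff) at 5, 15, 30 min and every 30 min until return to baseline; duration = time from dosing to baseline return, done only for fully active compounds.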

Data set [11] deals with Mus musculus. In words: Antinociceptive activity in C57BL/6 mouse assessed as increase in latency to tail withdrawal up to 10 mg/kg, ip administered at 30 mins interval measured during compound dosing by warm water tail withdrawal assay relative to control. It is filed as functional. A digest of the protocol:
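Male C57BL/6 mice, 20–30 g, 8–16 weeks. Saline ip, baseline latency 30 min later; then cumulative ip doses 1, 3.2, 10 mg/kg in 5% DMSO/saline at 30 min intervals, latency read 30 min after each. Tail tip (2–3 cm) in 50°C water, 20 s cutoff; expressed as % MPE (MPE = 20 s).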

The next data set is filed under the species Rattus norvegicus. In words: Selectivity ratio of Ki for rat delta opioid receptor expressed in rat C6 cell membranes to Ki for rat mu opioid receptor expressed in rat C6 cell membranes. Type of data set: cell-based. Put shortly: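 Competition binding against 0.2 nM [3H]-diprenorphine, using C6 membranes expressing rat MOR or rat DOR (20 μg protein/tube). Run in 50 mM Tris-HCl pH 7.4, 1 h at room temperature with shaking, then filtration and scintillation counting. Nonspecific binding with 10 μM naloxone.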

The target of data set [12] is T2, Kappa-type opioid receptor. In words: Agonist activity at human kappa opioid receptor expressed in CHO cell membranes assessed as stimulation of [35S]GTPgammaS binding measured after 1 hr. Type of data set: functional. The settings on record: read-out: EC50.
The target of data set [13] is T3, Mu-type opioid receptor. The data set can be described thus: Displacement of [3H]diprenorphine from rat mu opioid receptor expressed in rat C6 cell membranes measured after 1 hr by liquid scintillation counting method. Put shortly:
as §1

Data set [14] can be described thus: Lipophilicity, log P of the compound. It is filed as physicochemical. The settings on record: octanol/water.

Activity calls are given as the source filed them.

T1 sequence (P33533 whole entry): as the sequence (P33533 whole entry) above

What is called Ki is a dissociation constant, usually derived from enzyme kinetics or from competition with a known ligand. Read a high Ki as weaker binding. One may read the EC50 as the concentration needed to bring the measured effect to its halfway point. A word on the logP: it is the decadic logarithm of the partition coefficient of the neutral form, usually between octanol and water. In the case of `Cc1cc(O)cc(C)c1C[C@H](N)C(=O)N[C@@H]1CCN(S(C)(=O)=O)c2ccc(CN3CCc4ccccc4C3)cc21.O=C(O)C(F)(F)F`, the Efficacy in [1] was found to be 114%; in data set [4] it was 51%. The Activity in [2] was 100%. The results for the inhibition constant (Ki) (in [3]; in data set [8]; at Mu-type opioid receptor [13]) were 0.98 nM, 1.1 nM and 0.11 nM, respectively. The Ke in [5] was found to be 0.85 nM. The concentration for a half-maximal effect (EC50) on Mu-type opioid receptor [6] is 0.12 nM; in data set [7] it was “Not Active”; in [12], 45 nM. Further, the Efficacy entry in data set [9] was “inactive”. The Time with Mus musculus [10] turned out to be 90 min. Besides, in the data set with Mus musculus [11], the MPE was 100%. Further, the Ratio Ki in the data set filed under Rattus norvegicus was found to be 9. Also, the log partition coefficient (logP) in data set [14] is 3.1.
